Laboratory results reported in ChEMBL document CHEMBL3102732, “Potential antiviral lignans from the roots of Saururus chinensis with activity against Epstein-Barr virus lytic replication” (J Nat Prod, 2014).

Columns and labels:
[1] = Selectivity index, ratio of CC50 for human P3HR1 cells to EC50 for EBV infected in human P3HR1 cells; design: species or system P3HR-1
Procedure, shortened: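 CC50: P3HR-1 cells treated or untreated with compounds, viability counted by Trypan blue exclusion under light microscope 2 days post-treatment, relative to nondrug-treated controls, CC50 from dose-response curves. EC50: TPA (20 ng/mL)/sodium butyrate (0.3 mM)-induced P3HR-1 cells, compounds added 3 h later, EBV EBNA1 DNA quantified by real-time PCR at 48 h. Ratio CC50/EC50.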

[2] = Cytotoxicity against human P3HR1 cells assessed as cell viability after 2 days by trypan blue staining-based light microscopy; design: species or system P3HR-1
Human gammaherpesvirus 4 = experiment: Antiviral activity against EBV infected in human P3HR1 cells assessed as inhibition of lytic viral DNA replication after 48 hrs by RT-PCR analysis; type: functional, organism-based; settings: human gammaherpesvirus 4, P3HR-1, 48 h
Procedure, shortened: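 P3HR-1 Burkitt lymphoma cells latently carrying EBV, grown in RPMI 1640 with 10% FBS, induced to lytic replication with TPA 20 ng/mL plus sodium butyrate 0.3 mM. Compounds added 3 h later across a concentration range. At 48 h post-induction, total cellular DNA purified, EBV genome copies quantified by SYBR green real-time PCR for EBNA1. Noninduced background subtracted, normalised to untreated induced cells, EC50 from dose-response curve.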

| Compound | Ratio CC50/EC50 [1] | CC50 at 48 h [2] | EC50 (Human gammaherpesvirus 4) |
| --- | --- | --- | --- |
| C/C=C/c1cc(OC)c(O[C@@H](C)[C@@H](O)c2cc(OC)c(OC)c(OC)c2)c(OC)c1 | 3.2 | 77.3 µM | 24 µM |
| COc1ccc([C@H]2O[C@@H](c3ccc(OC)c(OC)c3)[C@@H](C)[C@H]2C)cc1OC | 1.2 | 59.8 µM | 49.9 µM |
| C=CCc1cc(OC)c(O[C@H](C)[C@H](OC(C)=O)c2cc(OC)c(OC)c(OC)c2)c(OC)c1 | 4 | 85 µM | 21.5 µM |
| C=CCc1cc(OC)c(O[C@H](C)[C@H](O)c2cc(OC)c3c(c2)OCO3)c(OC)c1 | 4 | 50.6 µM | 12.8 µM |
| C/C=C/c1cc(OC)c(O[C@H](C)[C@H](OC(C)=O)c2cc(OC)c(OC)c(OC)c2)c(OC)c1 | 3 | 76.8 µM | 25.4 µM |
| C=CCc1cc(OC)c(O[C@H](C)C(=O)c2cc(OC)c(OC)c(OC)c2)c(OC)c1 | >9.1 | > 200 µM | 21.9 µM |
| C/C=C/c1ccc(O[C@H](C)[C@H](O)c2ccc(O)c(OC)c2)c(OC)c1 | 2.6 | 61.3 µM | 23.8 µM |
| COc1ccc([C@H]2O[C@@H](c3cc(OC)c(O)c(OC)c3)[C@H](C)[C@@H]2C)cc1OC | 8.6 | 100 µM | 11.6 µM |
| COc1ccc([C@H]2O[C@@H](c3cc(OC)c(OC)c(OC)c3)[C@H](C)[C@@H]2C)cc1OC | 2.5 | 172 µM | 67.9 µM |
| COc1cc([C@H]2O[C@@H](c3cc(OC)c4c(c3)OCO4)[C@H](C)[C@@H]2C)cc(OC)c1OC | 2 | 55 µM | 27.3 µM |
| COc1cc([C@H]2O[C@@H](c3cc(OC)c(OC)c(OC)c3)[C@H](C)[C@@H]2C)cc(OC)c1O | 2.2 | 65.8 µM | 29.5 µM |
| COc1cc([C@H]2O[C@@H](c3ccc(OC)c(OC)c3)[C@@H](C)[C@H]2C)ccc1O | 2.3 | 62.3 µM | 26.9 µM |
| COc1cc([C@@H](O)[C@@H](C)Oc2ccc([C@@H]3O[C@H](c4ccc(O)c(OC)c4)[C@H](C)[C@H]3C)cc2OC)ccc1O | 3.3 | 23.2 µM | 6.95 µM |
| COc1cc([C@H]2O[C@@H](c3cc(OC)c(OC)c(OC)c3)[C@H](C)[C@@H]2C)cc(O)c1OC | 1.9 | 32 µM | 16.7 µM |
| COc1ccc([C@@H](O)[C@@H](C)Oc2ccc([C@H]3O[C@H](c4ccc(OC)c(OC)c4)[C@H](C)[C@H]3C)cc2OC)cc1OC | 65 | 110 µM | 1.7 µM |
| COc1ccc([C@@H](O)[C@@H](C)Oc2ccc(C(=O)[C@H](C)[C@H](C)C(=O)c3ccc(O[C@H](C)[C@H](O)c4ccc5c(c4)OCO5)c(OC)c3)cc2OC)cc1OC | >12.4 | > 200 µM | 16.2 µM |
| COc1cc([C@@H](O)[C@@H](C)Oc2ccc([C@H]3O[C@H](c4ccc(O[C@H](C)[C@H](O)c5ccc(OC)c(OC)c5)c(OC)c4)[C@H](C)[C@H]3C)cc2OC)ccc1O | 9.2 | 69.5 µM | 7.55 µM |
| COc1ccc([C@@H](O)[C@@H](C)Oc2ccc([C@H]3O[C@H](c4ccc(O[C@H](C)[C@H](O)c5ccc6c(c5)OCO6)c(OC)c4)[C@H](C)[C@H]3C)cc2OC)cc1O |  | 26.5 µM | 2.69 µM |
| COc1cc(C(=O)[C@@H](C)Oc2c(OC)cc(/C=C/CO)cc2OC)cc(OC)c1OC | >2.5 | > 200 µM | 80.1 µM |
| C=CCc1cc(OC)c(O[C@H](COC(C)=O)[C@H](O)c2cc(OC)c(OC)c(OC)c2)c(OC)c1 | 3.7 | 194 µM | 53.3 µM |
| COc1cc([C@@H](OC(C)=O)[C@@H](C)Oc2c(OC)cc(/C=C/CO)cc2OC)cc(OC)c1OC | >4.2 | > 200 µM | 44.3 µM |
| C/C=C/c1cc(OC)c(O[C@H](C)[C@H](O)c2cc(OC)c3c(c2)OCO3)c(OC)c1 | 4.2 | 90.3 µM | 21.7 µM |
| COc1ccc([C@@H](O)[C@@H](C)Oc2ccc([C@H]3O[C@@]4(c5ccc(O[C@H](C)[C@H](O)c6ccc(OC)c(OC)c6)c(OC)c5)O[C@@]4(C)[C@H]3C)cc2OC)cc1OC (relative stereo) | 4.4 | 64.8 µM | 14.5 µM |
| COc1cc([C@@H](O)[C@@H](C)Oc2ccc([C@H]3O[C@H](c4ccc(O[C@H](C)[C@H](O)c5ccc6c(c5)OCO6)c(OC)c4)[C@H](C)[C@H]3C)cc2OC)ccc1O [4-O-DEMETHYLMANASSANTIN B] | 20.2 | 70.8 µM | 3.52 µM |
| COc1cc([C@H]2O[C@@H](c3cc(OC)c(OC)c(OC)c3)[C@H](C)[C@H]2C)cc(OC)c1OC [EPIGRANDISIN] | >8 | > 200 µM | 25 µM |
| COc1ccc([C@@H](O)[C@@H](C)Oc2ccc([C@H]3O[C@H](c4ccc(O[C@H](C)[C@H](O)c5ccc6c(c5)OCO6)c(OC)c4)[C@H](C)[C@H]3C)cc2OC)cc1OC [MANASSANTIN B] | >116.4 | > 200 µM | 1.72 µM |
| COc1ccc([C@H](O)[C@@H](C)Oc2ccc([C@H]3O[C@H](c4ccc5c(c4)OCO5)[C@H](C)[C@H]3C)cc2OC)cc1OC [SAUCERNEOL D] | 41.1 | 45 µM | 1.09 µM |
